Measurements taken from ChEMBL document CHEMBL1149264, “Discovery of novel phenolic antioxidants as inhibitors of vascular cell adhesion molecule-1 expression for use in chronic inflammatory diseases” (J Med Chem, 2004).
pIC50: −log10 of the molar value. Activity calls are given as the source filed them. The rule behind the calls is not given here.

Columns and labels:
[1] = Inhibition of TNF-alpha-stimulated VCAM1 expression in endothelial cells; assay type: functional, cell-based; settings: Homo sapiens, Endothelial cell
[2] = Inhibition of LPS-induced IL1-beta secretion in human PBMN cells by ELISA; assay type: functional, cell-based
Summary of the method: (§1)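 Fresh cryopreserved human PBMCs at 1 million cells/mL in lymphocyte growth media-3 were pretreated with compound for 1 h, then stimulated with LPS 1 μg/mL for a further 2 h with compound present. Secreted TNF-α, IL-6 and IL-1β in conditioned media measured by human ELISA, in duplicate (mean ± SD). Experiments repeated at least three times.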

[3] = Inhibition of LPS-induced TNFalpha secretion in human PBMN cells by ELISA; assay type: functional, cell-based; summary of the method: as §1
[4] = Inhibition of LPS-induced IL6 secretion in human PBMN cells by ELISA; assay type: functional, cell-based; summary of the method: as §1
[5] = molecular target: T1, Polyunsaturated fatty acid lipoxygenase ALOX15 (Homo sapiens, UniProt P16050); experiment: Inhibition of 15-lipoxygenase by LMB assay
T1 sequence (P16050 whole entry): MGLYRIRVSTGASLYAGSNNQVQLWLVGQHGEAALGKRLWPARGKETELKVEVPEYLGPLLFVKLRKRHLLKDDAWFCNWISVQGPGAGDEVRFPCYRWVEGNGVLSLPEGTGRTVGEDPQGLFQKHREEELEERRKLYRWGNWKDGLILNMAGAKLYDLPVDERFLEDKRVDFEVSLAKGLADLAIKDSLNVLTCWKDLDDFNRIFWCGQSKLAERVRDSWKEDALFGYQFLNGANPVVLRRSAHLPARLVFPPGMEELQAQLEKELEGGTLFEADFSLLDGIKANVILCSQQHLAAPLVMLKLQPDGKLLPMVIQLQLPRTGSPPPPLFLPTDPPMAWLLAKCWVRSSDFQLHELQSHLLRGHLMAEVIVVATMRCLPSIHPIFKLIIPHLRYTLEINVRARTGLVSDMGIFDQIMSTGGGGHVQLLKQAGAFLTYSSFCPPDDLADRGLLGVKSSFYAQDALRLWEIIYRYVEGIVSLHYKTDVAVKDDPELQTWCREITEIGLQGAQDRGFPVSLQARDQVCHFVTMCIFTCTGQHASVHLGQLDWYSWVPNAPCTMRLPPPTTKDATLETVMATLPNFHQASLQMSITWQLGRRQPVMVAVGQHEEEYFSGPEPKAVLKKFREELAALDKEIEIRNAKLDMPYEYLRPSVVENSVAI

Syrian golden hamster [6] = experiment: Effect on HDL level in hypercholesterolemic golden Syrian hamster; assay type: functional, Mesocricetus auratus; design: unit not given here
Summary of the method: (§2)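 Male golden Syrian hamsters (110-120 g), housed singly, given compound mixed into powdered chow at 150 mg/kg/d for two weeks. After an overnight fast and ketamine/xylazine i.p. anesthesia, blood was taken by cardiac puncture or abdominal aorta. Plasma was fractionated by FPLC and lipoprotein cholesterol measured enzymatically. Dunnett's test against controls.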

Syrian golden hamster [7] = experiment: Effect on LDL level in hypercholesterolemic golden Syrian hamster; assay type: functional, Mesocricetus auratus; design: unit not given here; summary of the method: as §2
Mus musculus [8] = experiment: Inhibition of mBSA-induced paw-swelling in DTH BALB/c mouse model at 50 mg/kg, sc; assay type: functional; settings: route subcutaneous
Summary of the method: (§3)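 Male BALB/c mice (20-25 g) sensitized on day 0 with intradermal abdominal mBSA (5 mg/mL)/Freund's complete adjuvant 1:1 emulsion. On day 7 challenged with mBSA in the right hind footpad, saline in the left. Compound given s.c. 24 h and 2 h before challenge; cyclosporin A 20 mg/kg as reference. Feet weighed 24 h post-challenge; swelling inhibition relative to vehicle group (100%). ANOVA with Fisher's PLSD.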

Mus musculus [9] = experiment: Inhibition of mBSA-induced paw-swelling in DTH BALB/c mouse model at 25 mg/kg, sc; assay type: functional; settings: route subcutaneous; summary of the method: as §3
PBMN = experiment: Inhibition of LPS-induced IL1-beta secretion in human PBMN cells at 10 uM by ELISA; assay type: functional, cell-based; summary of the method: as §1
Rattus norvegicus [10] = experiment: Inhibition of paw edema in collagen 2-sensitized orally dosed rat model; assay type: functional, organism-based
Rattus norvegicus [11] = organism: Rattus norvegicus; experiment: Inhibition of artheriosclerosis in allograft recipient rat; assay type: functional, organism-based

CC(C)(Sc1cc(C(C)(C)C)c(O)c(C(C)(C)C)c1)Sc1ccc(C(C)(C)C)c(O/C=C/CO)c1C(C)(C)C
pIC50 [1]: 4.26

CC(C)(Sc1cc(C(C)(C)C)c(OCC(=O)O)c(C(C)(C)C)c1)Sc1ccc(C(C)(C)C)c(OCC(=O)O)c1C(C)(C)C
pIC50 [1]: < 4.30 | pIC50 [2]: < 5.00 | pIC50 [3]: < 5.00 | pIC50 [4]: < 5.00 | pIC50 [5]: < 3.90

CCOCC(O)COc1c(C(C)(C)C)ccc(SC(C)(C)Sc2cc(C(C)(C)C)c(O)c(C(C)(C)C)c2)c1C(C)(C)C (centres undefined)
pIC50 [1]: < 4.30

CC(C)(Sc1cc(C(C)(C)C)c(O)c(C(C)(C)C)c1)Sc1cc(C(C)(C)C)c(OC(=O)CCC(=O)O)c(C(C)(C)C)c1 [SUCCINOBUCOL]
pIC50 [1]: 5.22

C=CC(=O)OCCCCOc1c(C(C)(C)C)ccc(SC(C)(C)Sc2cc(C(C)(C)C)c(O)c(C(C)(C)C)c2)c1C(C)(C)C
pIC50 [1]: 4.12

CC(C)(Sc1cc(C(C)(C)C)c(O)c(C(C)(C)C)c1)Sc1ccc(C(C)(C)C)c(OC[C@@H](O)[C@@H](O)[C@@H](O)C(=O)O)c1C(C)(C)C
pIC50 [1]: 4.46 | Activity (Syrian golden hamster [6]): 173 | Activity (Syrian golden hamster [7]): 175

CC(C)(Sc1cc(C(C)(C)C)c(O)c(C(C)(C)C)c1)Sc1ccc(C(C)(C)C)c(OCC(=O)N[C@@H](CCC(=O)O)C(=O)O)c1C(C)(C)C
pIC50 [1]: 4.12

CC(=O)OCC(O)COc1c(C(C)(C)C)ccc(SC(C)(C)Sc2cc(C(C)(C)C)c(O)c(C(C)(C)C)c2)c1C(C)(C)C (centres undefined)
pIC50 [1]: 4.39

CC(C)(Sc1cc(C(C)(C)C)c(O)c(C(C)(C)C)c1)Sc1ccc(C(C)(C)C)c(OCC(=O)NCCC(=O)O)c1C(C)(C)C
pIC50 [1]: 5.22

CC(C)(Sc1cc(C(C)(C)C)c(O)c(C(C)(C)C)c1)Sc1cc(C(C)(C)C)c(O)c(C(C)(C)C)c1 [PROBUCOL]
pIC50 [2]: < 4.40 | pIC50 [3]: < 4.40 | pIC50 [4]: < 4.40

CC(C)(Sc1cc(C(C)(C)C)c(O)c(C(C)(C)C)c1)Sc1ccc(C(C)(C)C)c(OC[C@H]2OC(O)[C@H](O)[C@@H](O)[C@@H]2O)c1C(C)(C)C (some centres undefined)
pIC50 [1]: 5.00 | pIC50 [3]: 5.72 | pIC50 [4]: 5.80 | inhibition in vivo at 50 mg/kg (Mus musculus [8]): 58% | inhibition in vivo at 25 mg/kg (Mus musculus [9]): 29% | Activity (PBMN): Active | Activity (Syrian golden hamster [6]): 63 | Activity (Syrian golden hamster [7]): 9 | pIC50 [5]: 5.00

CC(C)(Sc1cc(C(C)(C)C)c(O)c(C(C)(C)C)c1)Sc1ccc(C(C)(C)C)c(OC[C@H]2OC(O)[C@H](O)[C@@H]2O)c1C(C)(C)C (some centres undefined)
pIC50 [1]: 5.10

CC(C)(Sc1cc(C(C)(C)C)c(O)c(C(C)(C)C)c1)Sc1ccc(C(C)(C)C)c(OCCCCO)c1C(C)(C)C
pIC50 [1]: 3.90

CC(C)(Sc1cc(C(C)(C)C)c(O)c(C(C)(C)C)c1)Sc1ccc(C(C)(C)C)c(OC[C@@H](O)[C@@H](O)[C@@H](O)CO)c1C(C)(C)C
pIC50 [1]: 4.89 | Activity (Syrian golden hamster [6]): 119 | Activity (Syrian golden hamster [7]): 338

CC(C)(Sc1cc(C(C)(C)C)c(O)c(C(C)(C)C)c1)Sc1ccc(C(C)(C)C)c(OC/C(N)=N/O)c1C(C)(C)C
pIC50 [1]: 4.59

CC(C)(Sc1cc(C(C)(C)C)c(O)c(C(C)(C)C)c1)Sc1ccc(C(C)(C)C)c(OCCC(=O)O)c1C(C)(C)C
pIC50 [1]: 5.15

CC(=O)OC(CO)COc1c(C(C)(C)C)ccc(SC(C)(C)Sc2cc(C(C)(C)C)c(O)c(C(C)(C)C)c2)c1C(C)(C)C (centres undefined)
pIC50 [1]: 4.48

CC(C)(Sc1cc(C(C)(C)C)c(O)c(C(C)(C)C)c1)Sc1ccc(C(C)(C)C)c(OCC(=O)NC(CO)CO)c1C(C)(C)C
pIC50 [1]: 5.22

CC(C)(Sc1cc(C(C)(C)C)c(O)c(C(C)(C)C)c1)Sc1cc(C(C)(C)C)c(OCC(=O)O)c(C(C)(C)C)c1 [CAMOBUCOL]
pIC50 [1]: 5.00 | Activity (Rattus norvegicus [10]): Dose-dependent effect | Activity (Syrian golden hamster [6]): 86 | Activity (Syrian golden hamster [7]): 18

CC(C)(Sc1cc(C(C)(C)C)c(O)c(C(C)(C)C)c1)Sc1ccc(C(C)(C)C)c(OCC(CO)CO)c1C(C)(C)C
pIC50 [1]: 4.89

CC(=O)O[C@@H]1O[C@H](COc2c(C(C)(C)C)ccc(SC(C)(C)Sc3cc(C(C)(C)C)c(O)c(C(C)(C)C)c3)c2C(C)(C)C)[C@@H](OC(C)=O)[C@H](OC(C)=O)[C@H]1OC(C)=O
pIC50 [1]: < 4.30

CN(CC(=O)O)C(=O)COc1c(C(C)(C)C)ccc(SC(C)(C)Sc2cc(C(C)(C)C)c(O)c(C(C)(C)C)c2)c1C(C)(C)C
pIC50 [1]: 5.15

CC(C)(Sc1cc(C(C)(C)C)c(O)c(C(C)(C)C)c1)Sc1ccc(C(C)(C)C)c(OCC(O)CO)c1C(C)(C)C (centres undefined)
pIC50 [1]: 4.52

CC(C)(Sc1cc(C(C)(C)C)c(O)c(C(C)(C)C)c1)Sc1ccc(C(C)(C)C)c(OCC(=O)NCC(=O)O)c1C(C)(C)C
pIC50 [1]: 5.22

CC(C)(Sc1cc(C(C)(C)C)c(O)c(C(C)(C)C)c1)Sc1cc(C(C)(C)C)c(OCCCC(=O)O)c(C(C)(C)C)c1 [ELSIBUCOL]
pIC50 [1]: 4.96 | Activity (Rattus norvegicus [11]): Active

CC(C)(Sc1cc(C(C)(C)C)c(O)c(C(C)(C)C)c1)Sc1ccc(C(C)(C)C)c(OC[C@H](O)[C@@H](O)CO)c1C(C)(C)C
pIC50 [1]: 5.22 | pIC50 [2]: 5.11 | pIC50 [3]: 5.40 | pIC50 [4]: 5.77 | inhibition in vivo at 50 mg/kg (Mus musculus [8]): 58% | inhibition in vivo at 25 mg/kg (Mus musculus [9]): 29%

CC(C)(Sc1cc(C(C)(C)C)c(O)c(C(C)(C)C)c1)Sc1ccc(C(C)(C)C)c(OC[C@H]2OC(=O)[C@H](O)[C@@H]2O)c1C(C)(C)C
pIC50 [1]: 4.89

CC(C)(Sc1cc(C(C)(C)C)c(O)c(C(C)(C)C)c1)Sc1ccc(C(C)(C)C)c(OC[C@@H](O)[C@@H](O)[C@H](O)[C@@H](O)CO)c1C(C)(C)C
pIC50 [1]: 4.82 | pIC50 [2]: 5.66 | pIC50 [3]: 5.74 | pIC50 [4]: 6.00 | inhibition in vivo at 50 mg/kg (Mus musculus [8]): 58% | inhibition in vivo at 25 mg/kg (Mus musculus [9]): 29% | Activity (Syrian golden hamster [6]): 94 | Activity (Syrian golden hamster [7]): 30 | pIC50 [5]: 4.92

CC(C)(Sc1cc(C(C)(C)C)c(O)c(C(C)(C)C)c1)Sc1ccc(C(C)(C)C)c(OCC(O)CNCC(=O)O)c1C(C)(C)C (centres undefined)
pIC50 [1]: 4.80 | Activity (Syrian golden hamster [6]): 146 | Activity (Syrian golden hamster [7]): 190

CC(C)(Sc1cc(C(C)(C)C)c(O)c(C(C)(C)C)c1)Sc1ccc(C(C)(C)C)c(O/C=C/C(=O)O)c1C(C)(C)C
pIC50 [1]: 4.52

CC(C)(Sc1cc(C(C)(C)C)c(O)c(C(C)(C)C)c1)Sc1ccc(C(C)(C)C)c(OC[C@@H](O)[C@H](O)CO)c1C(C)(C)C
pIC50 [1]: 6.00 | pIC50 [2]: 5.10 | pIC50 [3]: 5.48 | pIC50 [4]: 5.92 | inhibition in vivo at 50 mg/kg (Mus musculus [8]): 58% | inhibition in vivo at 25 mg/kg (Mus musculus [9]): 29%

CC(C)(Sc1cc(C(C)(C)C)c(O)c(C(C)(C)C)c1)Sc1ccc(C(C)(C)C)c(OCCCCC(=O)O)c1C(C)(C)C
pIC50 [1]: 4.64
